Out of some 5,600 compounds screened, about 1,200 (21%) were called active. Inconclusive results (about 3%) are left out. A selection follows. Unmarked numbers belong to inactive results.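 Rule for the calls: active = mean inhibition above about 95%, with at least 55% of replicates also reaching it (limit read from the data); inconclusive = meets just one of the two conditions; inactive = meets neither condition.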
assay: inhibitors of intracellular T. cruzi replication, confirmation, NIH3T3 host cells, beta-gal parasites, cherry-pick, set 2 (AID 651740);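 note: plate controls were neutral control median for no effect and positive control median for full effect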; details: T. cruzi beta-gal in NIH3T3, GalScreen luminescence, 90 h; at 2.09 µM; stronger effect = higher value
Summary of the method: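 Material: beta-gal T. cruzi in mouse NIH/3T3 fibroblasts / Medium: DMEM, 2% FBS, 1% PSG / Also added: T. cruzi trypomastigotes, 5000 per well / Compound: single dose, 100 nL pinned DMSO compound / Timing: ≥90 h co-culture with compound, 60 min detection reagent / Technique: GalScreen lysis and luminescent beta-gal signal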

With `C[C@H]1CCCCO[C@@H](CN(C)C(=O)NC2CCCCC2)[C@@H](C)CN([C@@H](C)CO)C(=O)c2cc(NS(=O)(=O)c3ccc(Cl)cc3)ccc2O1` as the compound, how does the inhibition read?
Its inhibition is 68%.

With `CN(C)CC#Cc1ccc([C@H]2[C@H]3CN(S(=O)(=O)c4ccccc4F)CCCCN3[C@H]2CO)cc1` as the compound, how does the inhibition read?
The inhibition was 8.03%.

With `Cc1noc(C)c1S(=O)(=O)N(C)C[C@H]1Oc2ccc(N(C)C)cc2CC(=O)N([C@H](C)CO)C[C@@H]1C` as the compound, how does the inhibition read?
Its inhibition is -7.54%.

For `C[C@@H]1CN([C@H](C)CO)S(=O)(=O)c2ccc(C#CC3CCCC3)cc2O[C@@H]1CN(C)Cc1cccnc1`, which inhibition is on record?
Its inhibition is 60.2%.

For `C[C@@H]1CN([C@H](C)CO)C(=O)c2cccc(NC(=O)NC3CCCCC3)c2O[C@H]1CN(C)Cc1ccc(C(F)(F)F)cc1`, which inhibition is on record?
Its inhibition is 106% (active).

For `CN1C(=O)c2cc(NC(=O)Nc3ccccc3F)ccc2OC[C@H]2O[C@H](CC(=O)NCc3ccc(-c4ccccc4)cc3)CC[C@H]21`, which inhibition is on record?
The inhibition was 104% (active).

With `CN(C)C(=O)c1ccc(-c2ccc([C@H]3[C@@H](CO)N4CCCCN(CC5CC5)C[C@H]34)cc2)cc1` as the compound, how does the inhibition read?
The inhibition was 60.8%.

For `COc1ccc(S(=O)(=O)Nc2ccc3c(c2)C(=O)N([C@H](C)CO)C[C@@H](C)[C@@H](CN(C)CC2CCCCC2)OCCCC[C@@H](C)O3)cc1`, which inhibition is on record?
The inhibition was 105% (active).

For `O=C(Nc1cc(F)ccc1F)N1CCCCN2[C@H](CO)[C@@H](c3ccc(-c4cncnc4)cc3)[C@H]2C1`, which inhibition is on record?
The inhibition was 13.7%.

For `CN1c2ccc(-c3ccccc3)cc2[C@@H]2[C@@H](CCN2C(=O)c2ccncc2)[C@@H]1CO`, which inhibition is on record?
The inhibition was 64.5%.

Which inhibition does the source give for `O=C(CN1CCOCC1)N1CCCCN2[C@@H](CO)[C@H](c3ccc(-c4ccccc4)cc3)[C@@H]2C1` here?
Its inhibition is 36.1%.

Which inhibition does the source give for `C[C@H]1CN([C@@H](C)CO)S(=O)(=O)c2ccc(C#Cc3cccc(F)c3)cc2O[C@@H]1CN(C)S(=O)(=O)c1cn(C)cn1` here?
The inhibition was 24.7%.

Which inhibition does the source give for `C[C@@H]1CCCCO[C@@H](CN(C)Cc2ccc(C(F)(F)F)cc2)[C@@H](C)CN([C@H](C)CO)C(=O)c2cc(NC(=O)Nc3ccccc3)ccc2O1` here?
Its inhibition is 64.3%.

For `C[C@H](O)C#Cc1ccc([C@@H]2[C@H]3CN(S(=O)(=O)c4ccccc4)CCCCN3[C@H]2CO)cc1`, which inhibition is on record?
Its inhibition is -19.2%.

Which inhibition does the source give for `C[C@H](CO)N1C[C@H](C)[C@@H](CN(C)Cc2ccncc2)Oc2cc(Br)ccc2S1(=O)=O` here?
The inhibition was 92.7%.

Which inhibition does the source give for `COc1ccc(S(=O)(=O)N2CCCCN3[C@H](CO)[C@@H](c4ccc(C#CC(C)C)cc4)[C@H]3C2)cc1` here?
Its inhibition is 79.7%.

For `COc1ccc(NC(=O)N(C)C[C@H]2OCCCC[C@H](C)Oc3ccc(NC(=O)Nc4ccc(C(F)(F)F)cc4)cc3C(=O)N([C@@H](C)CO)C[C@@H]2C)cc1`, which inhibition is on record?
The inhibition was 113% (active).

For `C[C@@H]1CN([C@@H](C)CO)S(=O)(=O)c2ccc(/C=C/c3ccccc3)cc2O[C@H]1CN(C)Cc1ccccc1`, which inhibition is on record?
The inhibition was 106% (active).

With `C[C@@H]1CN([C@@H](C)CO)S(=O)(=O)c2ccc(C#Cc3ccccc3)cc2O[C@@H]1CN(C)C(=O)Nc1ccccc1` as the compound, how does the inhibition read?
The inhibition was 99.8% (active).

With `O=S(=O)(Cc1ccccc1)N1CCCCN2[C@@H](CO)[C@H](c3ccc(-c4cccnc4)cc3)[C@@H]2C1` as the compound, how does the inhibition read?
Its inhibition is 62.1%.

Which inhibition does the source give for `C[C@H]1CCCCO[C@H](CN(C)Cc2ccccc2)[C@@H](C)CN([C@@H](C)CO)C(=O)c2cc(NC(=O)NC3CCCCC3)ccc2O1` here?
The inhibition was 43.1%.

With `C[C@@H]1CN([C@@H](C)CO)S(=O)(=O)c2ccc(C#Cc3ccc(F)cc3)cc2O[C@H]1CN(C)C(=O)c1ccccn1` as the compound, how does the inhibition read?
The inhibition was 14.4%.

Which inhibition does the source give for `C[C@@H]1CN([C@H](C)CO)S(=O)(=O)c2ccc(C#Cc3ccncc3)cc2O[C@@H]1CN(C)S(=O)(=O)c1ccc(F)cc1` here?
Its inhibition is 22.2%.

For `OC[C@@H]1Nc2ccc(-c3cccc(F)c3)cc2[C@H]2[C@@H]1CCN2Cc1ccncc1`, which inhibition is on record?
Its inhibition is 55.6%.

Which inhibition does the source give for `Cc1ccc(S(=O)(=O)N(C)C[C@@H]2OCCCC[C@@H](C)Oc3ccc(NS(=O)(=O)c4ccc(F)cc4)cc3C(=O)N([C@H](C)CO)C[C@H]2C)cc1` here?
Its inhibition is 76.8%.

With `CN1c2ccc(-c3ccccc3)cc2[C@H]2[C@H](CCN2C(=O)Cc2ccccn2)[C@H]1CO` as the compound, how does the inhibition read?
The inhibition was 72.9%.

With `O=C(Cc1ccccc1)N1CC[C@H]2[C@H](CO)Nc3ccc(-c4ccccc4F)cc3[C@H]21` as the compound, how does the inhibition read?
Its inhibition is 64.2%.

For `C[C@H](CO)N1C[C@H](C)[C@@H](CN(C)S(=O)(=O)c2ccccc2)Oc2ncc(C#Cc3ccccc3F)cc2C1=O`, which inhibition is on record?
The inhibition was 93%.

With `COc1cccc(S(=O)(=O)N2CCCCN3[C@H](CO)[C@H](c4ccc(-c5ccncc5)cc4)[C@H]3C2)c1` as the compound, how does the inhibition read?
The inhibition was 100% (active).

With `C[C@@H]1CN([C@H](C)CO)C(=O)c2cc(NS(=O)(=O)c3ccc(Cl)cc3)ccc2O[C@@H](C)CCCCO[C@H]1CN(C)Cc1ccccc1` as the compound, how does the inhibition read?
Its inhibition is 94.6%.

For `N#Cc1cccc(-c2ccc([C@H]3[C@H](CO)N4CCCCN(C(=O)Nc5cccc(F)c5)C[C@@H]34)cc2)c1`, which inhibition is on record?
The inhibition was 87.9%.

With `C[C@H](CO)N1C[C@H](C)[C@@H](CN(C)S(=O)(=O)c2cccc(F)c2)OCc2ccccc2-c2c(n(C)c3ccccc23)C1=O` as the compound, how does the inhibition read?
Its inhibition is 91.4%.

For `Cc1noc(C)c1S(=O)(=O)Nc1ccc2c(c1)C(=O)N([C@@H](C)CO)C[C@H](C)[C@@H](CN(C)C(=O)Nc1cccc3ccccc13)OCCCC[C@H](C)O2`, which inhibition is on record?
The inhibition was 42.4%.

For `O=C(c1ccc(F)cc1)N1CCCCN2[C@H](C1)[C@@H](c1ccc(C#CC3(O)CCCC3)cc1)[C@@H]2CO`, which inhibition is on record?
Its inhibition is 2.53%.

With `C[C@H]1CCCCO[C@H](CN(C)Cc2ccccc2)[C@@H](C)CN([C@@H](C)CO)C(=O)c2cc(NC(=O)c3ccccc3)ccc2O1` as the compound, how does the inhibition read?
Its inhibition is 68.2%.
